In paper PMC7246176 (Nature chemical biology, 2020):
Read-outs that look alike come from different tables or passages of the source.

Key:
[1] = test system: PATU-8902 cells; assay: Cell viability, 2D-adherent monolayer culture, PATU-8902; format: cell-based, human; conditions: read-out: PATU-8902 cells 2D monolayer culture IC50
Outline: (§1)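 PATU-8902 or PATU-8988T cells were plated at 100 cells/well and left overnight to adhere (2D plates) or to form spheroids (ultra-low-attachment 3D spheroid plates). Compound was pin-transferred, then 120 h incubation. Viability by CellTiter-Glo luminescence after 15 min at room temperature, normalized to DMSO-treated wells for each cell line.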

[2] = test system: PATU-8988T cells; assay: Cell viability, 2D-adherent monolayer culture, PATU-8988T; format: cell-based, human; conditions: read-out: PATU-8988T cells 2D monolayer culture IC50, 120 h
Outline: (§2)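 PATU-8988T and PATU-8902 cells were plated at 100 cells/well in 50 μL media, either adherent (2D) or in ultra-low attachment spheroid plates (3D), overnight. Test compound was pin-transferred and cells were incubated 120 h. Viability was read by CellTiter-Glo luminescence after 15 min at room temperature. Data were normalized to DMSO-treated wells per cell line and fitted.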

[3] = test system: PANFR0172_T4; assay: Patient-derived pancreatic organoid viability, PANFR0172_T4; format: cell-based, human; conditions: read-out: PANFR0172_T4 3D organoid culture IC50
Outline: (§3)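 Patient-derived PDAC organoids were dissociated to single cells and plated at 1000 viable cells/well in complete organoid medium with 10% Matrigel, in ultra-low-attachment 384-well plates. After 24 h, compound was added by digital dispenser, then 7 days incubation. Read-out was CellTiter-Glo 3D luminescence after 1 h shaking at room temperature, normalized to DMSO wells for each culture.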

[4] = test system: PANFR0172_T3; assay: Patient-derived pancreatic organoid viability, PANFR0172_T3; format: cell-based, human; conditions: read-out: PANFR0172_T3 3D organoid culture IC50
Outline: as §3

[5] = test system: PATU-8988T cells; assay: Cell viability, ultra-low adherent 3D-spheroid culture, PATU-8988T; format: cell-based, human; conditions: read-out: PATU-8988T cells 3D spheroid culture IC50, 120 h
Outline: as §1

[6] = test system: PANFR0029_T2; assay: Patient-derived pancreatic organoid viability, PANFR0029_T2; format: cell-based, human; conditions: read-out: PANFR0029_T2 3D organoid culture IC50
Outline: as §3

[7] = test system: PATU-8902 cells; assay: Cell viability, ultra-low adherent 3D-spheroid culture, PATU-8902; format: cell-based, human; conditions: read-out: PATU-8902 cells 3D spheroid culture IC50
Outline: as §2

[8] = test system: PANFR0172_T2; assay: Patient-derived pancreatic organoid viability, PANFR0172_T2; format: cell-based, human; conditions: read-out: PANFR0172_T2 3D organoid culture IC50
Outline: as §3

[9] = biological target: T1, DCLK1 (Homo sapiens, UniProt O15075); assay: 33P-ATP DCLK1 kinase assay; format: biochemical; conditions: DCLK1 kinase assay IC50, 33P-ATP; ATP 50 μM (Km)
T1 sequence (O15075 1-740): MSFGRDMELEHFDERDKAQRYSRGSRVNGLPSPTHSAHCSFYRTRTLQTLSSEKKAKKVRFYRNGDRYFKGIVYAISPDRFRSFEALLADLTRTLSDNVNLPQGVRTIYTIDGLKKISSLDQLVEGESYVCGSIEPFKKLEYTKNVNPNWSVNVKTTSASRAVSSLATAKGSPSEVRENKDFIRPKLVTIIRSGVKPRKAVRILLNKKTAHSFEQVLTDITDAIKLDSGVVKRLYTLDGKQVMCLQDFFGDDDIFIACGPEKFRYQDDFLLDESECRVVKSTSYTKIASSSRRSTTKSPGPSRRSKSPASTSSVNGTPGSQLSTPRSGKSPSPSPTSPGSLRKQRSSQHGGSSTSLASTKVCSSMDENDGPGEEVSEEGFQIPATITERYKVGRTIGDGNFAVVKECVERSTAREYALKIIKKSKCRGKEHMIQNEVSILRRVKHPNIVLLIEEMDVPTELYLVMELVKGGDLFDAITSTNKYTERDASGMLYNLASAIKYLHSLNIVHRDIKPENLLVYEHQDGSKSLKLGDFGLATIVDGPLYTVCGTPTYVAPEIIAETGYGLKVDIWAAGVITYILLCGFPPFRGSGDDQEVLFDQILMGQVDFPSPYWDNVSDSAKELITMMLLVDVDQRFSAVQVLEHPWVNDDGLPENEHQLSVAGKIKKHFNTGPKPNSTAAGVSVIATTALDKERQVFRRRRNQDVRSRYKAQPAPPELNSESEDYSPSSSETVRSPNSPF

[10] = biological target: LRRK2 (Homo sapiens, UniProt Q5S007); assay: LRRK2 ADAPTA kinase assay; format: biochemical; conditions: LRRK2 kinase assay IC50, ADAPTA; Table 1
LRRK2, sequence (Q5S007 whole entry): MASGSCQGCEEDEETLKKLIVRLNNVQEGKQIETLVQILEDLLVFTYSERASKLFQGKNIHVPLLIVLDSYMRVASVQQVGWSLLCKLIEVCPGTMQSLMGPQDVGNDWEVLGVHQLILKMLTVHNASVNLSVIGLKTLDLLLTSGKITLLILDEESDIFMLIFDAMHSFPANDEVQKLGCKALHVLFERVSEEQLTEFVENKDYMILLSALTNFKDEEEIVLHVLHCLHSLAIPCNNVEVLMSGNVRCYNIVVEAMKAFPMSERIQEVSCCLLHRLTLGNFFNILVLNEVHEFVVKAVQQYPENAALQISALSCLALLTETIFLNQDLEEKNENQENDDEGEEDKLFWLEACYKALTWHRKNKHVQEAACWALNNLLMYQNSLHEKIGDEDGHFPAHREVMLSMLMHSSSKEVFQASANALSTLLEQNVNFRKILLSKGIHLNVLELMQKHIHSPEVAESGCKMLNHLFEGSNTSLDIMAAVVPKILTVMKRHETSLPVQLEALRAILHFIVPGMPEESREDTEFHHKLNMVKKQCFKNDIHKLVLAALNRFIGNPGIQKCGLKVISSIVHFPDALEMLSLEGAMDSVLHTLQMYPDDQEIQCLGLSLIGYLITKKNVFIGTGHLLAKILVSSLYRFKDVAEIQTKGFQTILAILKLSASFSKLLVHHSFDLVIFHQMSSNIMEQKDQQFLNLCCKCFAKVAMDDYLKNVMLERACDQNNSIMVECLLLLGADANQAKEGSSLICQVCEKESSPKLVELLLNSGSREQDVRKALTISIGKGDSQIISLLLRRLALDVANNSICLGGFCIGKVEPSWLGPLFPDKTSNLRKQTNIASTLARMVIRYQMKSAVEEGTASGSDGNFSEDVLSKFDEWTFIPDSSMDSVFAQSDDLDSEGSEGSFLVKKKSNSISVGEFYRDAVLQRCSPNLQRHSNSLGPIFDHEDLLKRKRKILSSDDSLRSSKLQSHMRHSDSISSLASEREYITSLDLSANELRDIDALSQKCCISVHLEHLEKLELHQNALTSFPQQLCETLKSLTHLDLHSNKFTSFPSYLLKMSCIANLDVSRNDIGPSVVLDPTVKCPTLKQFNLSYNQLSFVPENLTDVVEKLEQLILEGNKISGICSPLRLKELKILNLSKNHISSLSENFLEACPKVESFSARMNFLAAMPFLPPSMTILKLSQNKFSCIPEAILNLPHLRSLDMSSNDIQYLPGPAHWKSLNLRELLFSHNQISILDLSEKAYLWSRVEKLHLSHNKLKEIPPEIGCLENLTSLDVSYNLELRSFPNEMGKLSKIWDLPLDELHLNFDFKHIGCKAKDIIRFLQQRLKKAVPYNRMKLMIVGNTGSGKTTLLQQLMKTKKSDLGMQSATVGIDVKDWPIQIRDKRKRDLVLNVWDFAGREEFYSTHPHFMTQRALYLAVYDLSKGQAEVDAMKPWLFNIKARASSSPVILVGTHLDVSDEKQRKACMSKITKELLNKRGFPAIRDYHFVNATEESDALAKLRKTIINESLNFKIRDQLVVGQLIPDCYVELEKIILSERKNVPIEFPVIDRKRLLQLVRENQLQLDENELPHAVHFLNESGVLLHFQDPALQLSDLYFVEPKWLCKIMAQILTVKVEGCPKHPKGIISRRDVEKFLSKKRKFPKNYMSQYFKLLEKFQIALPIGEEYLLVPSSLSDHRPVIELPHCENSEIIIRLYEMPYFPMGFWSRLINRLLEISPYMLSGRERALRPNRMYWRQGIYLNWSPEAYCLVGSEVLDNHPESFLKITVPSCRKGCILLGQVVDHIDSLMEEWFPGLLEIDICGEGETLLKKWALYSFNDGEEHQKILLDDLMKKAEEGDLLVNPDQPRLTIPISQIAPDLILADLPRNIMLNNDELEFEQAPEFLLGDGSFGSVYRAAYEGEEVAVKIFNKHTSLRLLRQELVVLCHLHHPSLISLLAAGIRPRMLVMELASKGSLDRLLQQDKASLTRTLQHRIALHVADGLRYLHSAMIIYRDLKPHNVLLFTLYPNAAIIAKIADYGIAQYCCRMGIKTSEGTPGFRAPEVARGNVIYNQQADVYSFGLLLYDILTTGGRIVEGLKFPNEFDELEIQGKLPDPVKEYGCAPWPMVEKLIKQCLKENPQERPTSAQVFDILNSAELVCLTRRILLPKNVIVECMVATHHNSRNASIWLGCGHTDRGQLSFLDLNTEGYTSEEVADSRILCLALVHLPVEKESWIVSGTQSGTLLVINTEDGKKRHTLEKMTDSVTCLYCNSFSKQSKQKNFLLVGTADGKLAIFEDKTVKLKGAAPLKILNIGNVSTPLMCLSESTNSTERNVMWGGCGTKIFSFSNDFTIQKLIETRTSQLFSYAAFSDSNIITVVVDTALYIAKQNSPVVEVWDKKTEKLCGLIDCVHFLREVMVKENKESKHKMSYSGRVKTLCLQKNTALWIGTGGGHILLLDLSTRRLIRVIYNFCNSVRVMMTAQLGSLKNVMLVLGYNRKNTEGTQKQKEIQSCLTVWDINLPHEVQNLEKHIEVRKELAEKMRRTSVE

[11] = biological target: T2, DCLK2 (Homo sapiens, UniProt Q8N568); assay: DCLK2 KINOMEscan binding assay
T2 sequence (Q8N568 1-766): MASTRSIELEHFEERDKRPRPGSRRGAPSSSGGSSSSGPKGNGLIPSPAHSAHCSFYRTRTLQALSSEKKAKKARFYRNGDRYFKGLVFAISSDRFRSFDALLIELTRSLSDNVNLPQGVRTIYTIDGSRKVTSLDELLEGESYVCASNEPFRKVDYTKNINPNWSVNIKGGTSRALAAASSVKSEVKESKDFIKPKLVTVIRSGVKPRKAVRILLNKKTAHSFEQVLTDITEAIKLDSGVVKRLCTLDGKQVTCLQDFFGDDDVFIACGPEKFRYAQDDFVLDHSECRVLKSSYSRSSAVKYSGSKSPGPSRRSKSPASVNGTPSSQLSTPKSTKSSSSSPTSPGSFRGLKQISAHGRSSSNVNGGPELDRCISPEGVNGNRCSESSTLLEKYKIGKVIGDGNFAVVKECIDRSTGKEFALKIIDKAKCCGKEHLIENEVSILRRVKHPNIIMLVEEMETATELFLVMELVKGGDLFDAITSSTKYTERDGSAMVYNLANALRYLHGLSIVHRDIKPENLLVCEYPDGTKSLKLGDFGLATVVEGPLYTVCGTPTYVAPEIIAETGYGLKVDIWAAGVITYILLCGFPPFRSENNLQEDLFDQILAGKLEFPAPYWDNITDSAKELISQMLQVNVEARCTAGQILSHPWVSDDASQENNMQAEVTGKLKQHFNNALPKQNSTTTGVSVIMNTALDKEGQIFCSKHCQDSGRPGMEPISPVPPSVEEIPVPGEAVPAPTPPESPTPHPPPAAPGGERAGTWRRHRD
Outline: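 KINOMEscan competition binding run by a contract lab. Test compound in 12-point dose response, top concentration 10 μM. Values are the mean of n = 2 biologically independent samples.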

[12] = biological target: T3, DCLK1-Nluc in HCT116 cells (Homo sapiens, UniProt O15075); assay: DCLK1 NanoBRET target engagement assay in HCT116 cells; format: cell-based
T3 sequence (O15075 1-729 isoform O15075-2): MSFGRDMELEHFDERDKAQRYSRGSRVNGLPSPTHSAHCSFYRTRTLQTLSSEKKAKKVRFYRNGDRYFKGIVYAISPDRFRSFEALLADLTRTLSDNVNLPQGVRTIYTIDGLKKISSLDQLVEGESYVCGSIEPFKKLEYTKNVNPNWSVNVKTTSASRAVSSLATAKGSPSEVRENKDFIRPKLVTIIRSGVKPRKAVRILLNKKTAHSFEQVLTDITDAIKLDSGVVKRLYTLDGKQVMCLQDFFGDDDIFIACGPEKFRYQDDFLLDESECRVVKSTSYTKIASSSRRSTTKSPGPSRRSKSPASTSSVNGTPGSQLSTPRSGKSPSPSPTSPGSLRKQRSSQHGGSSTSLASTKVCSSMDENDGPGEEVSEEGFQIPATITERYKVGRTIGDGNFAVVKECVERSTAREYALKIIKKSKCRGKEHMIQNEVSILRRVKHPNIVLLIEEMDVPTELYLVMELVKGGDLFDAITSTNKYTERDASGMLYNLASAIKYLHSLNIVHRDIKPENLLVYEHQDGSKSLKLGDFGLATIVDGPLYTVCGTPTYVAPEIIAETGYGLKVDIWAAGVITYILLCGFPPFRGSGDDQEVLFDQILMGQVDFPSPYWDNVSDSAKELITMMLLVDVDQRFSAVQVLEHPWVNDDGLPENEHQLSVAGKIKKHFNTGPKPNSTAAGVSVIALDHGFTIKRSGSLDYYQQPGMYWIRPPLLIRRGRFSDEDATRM

[13] = test system: DCLK1 protein levels; assay: DCLK1 protein levels by immunoblot in PDAC cells; format: cell-based, human; conditions: after 48 h, PATU-8988T and PATU-8902 cells
[14] = test system: FKBP12^F36V-KRAS^G12V; assay: KRAS G12V degradation by immunoblot in FKBP12F36V-KRASG12V; format: cell-based, human; conditions: KRAS^−/− cells
[15] = viability, 7 d, P.R. = partial response

Work on `Cc1sc2c(c1C)C(c1ccc(Cl)cc1)=N[C@@H](CC(=O)OC(C)(C)C)c1nnc(C)n1-2` [JQ1] yielded an IC50 ([1]; cell viability, 120 h) of 1.81 µM, an IC50 ([2]; cell viability, P.R. = partial response) of 0.0674 µM and an IC50 [3, 15] of over 1 µM. It also gave an IC50 [4, 15] of over 1 µM, an IC50 ([5]; cell viability) of 0.111 µM and an IC50 ([6]; viability, 7 d, DCLK1-negative organoids) of 0.363 µM. The IC50 ([7]; cell viability, 120 h, P.R. = partial response) was over 1 µM and the IC50 [8, 15] was over 1 µM.
With `COc1cc(C(=O)N2CCC(N3CCN(C)CC3)CC2)ccc1Nc1ncc2c(n1)N(C)c1ccccc1C(=O)N2C` [LRRK2-IN-1] the IC50 ([1]; Homo sapiens, PaTu 8902, 120 h) was over 20 µM, the IC50 [9] was 0.055 µM and the IC50 ([2]; Homo sapiens, PaTu 8988t) was 1.15 µM. It also gave an IC50 [10] of 0.0041 µM, an IC50 ([3]; Homo sapiens, 168 h) of over 20 µM and an IC50 ([4]; Homo sapiens, 168 h) of 1.5 µM. For the same molecule, the IC50 [11] was 0.0099 µM, the IC50 ([5]; Homo sapiens, PaTu 8988t) was 1.87 µM and the IC50 ([7]; Homo sapiens, PaTu 8902, 120 h) was over 1 µM. For the same molecule, the IC50 [12] was 0.4 µM and the IC50 ([8]; Homo sapiens, 168 h) was 1.34 µM.
For `CC(=O)Nc1cccc(-n2c(=O)n(C3CC3)c(=O)c3c(Nc4ccc(I)cc4F)n(C)c(=O)c(C)c32)c1` [Trametinib], the IC50 ([1]; Homo sapiens, PaTu 8902, 120 h) was 0.00489 µM, the “effect on DCLK1 protein levels” value [13] was “diminished DCLK1 protein levels” and the IC50 ([2]; Homo sapiens, PaTu 8988t) was 0.06 µM. It also gave an IC50 ([3]; Homo sapiens, 168 h) of over 20 µM, an IC50 ([4]; Homo sapiens, 168 h) of 1.18 µM and an IC50 ([5]; Homo sapiens, PaTu 8988t) of 0.001 µM. For the same molecule, the IC50 ([6]; Homo sapiens, 168 h) was 0.185 µM, the IC50 ([7]; Homo sapiens, PaTu 8902, 120 h) was under 0.00063 µM and the IC50 ([8]; Homo sapiens, 168 h) was 0.791 µM.
For `CC[C@H](C(=O)N1CCCC[C@H]1C(=O)O[C@H](CCc1ccc(OC)c(OC)c1)c1ccccc1OCC(=O)NCCCCCCOc1cccc2c1C(=O)N(C1CCC(=O)NC1=O)C2=O)c1cc(OC)c(OC)c(OC)c1` (some centres unmarked) [dTAG-13], the “time to initiation of KRAS^G12V degradation” value [14] was at most 1 h.
